{
  "source": "paper PMC4729448",
  "about": "(Molecular cancer therapeutics, 2013)",
  "key": {"[1]": {"test": "Pharmacokinetic analysis in cannulated rat model", "format": "in vivo, Sprague Dawley rats", "details": "for observable effects in the animals following dosing: rat pharmacokinetic studies", "method_in_brief": "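Fasted male Sprague Dawley rats fitted with carotid artery and jugular and/or femoral vein catheters. Dosed iv or orally with 0.2 micron-filtered solutions; automated sampling allowed both routes in the same animal. Plasma separated by centrifugation and stored at -80 °C. Prodrug, 2-ME2 and metabolites quantified by LC-MS/MS against deuterated internal standards. Parameters from non-parametric analysis; animals observed after dosing.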"}, "[2]": {"tested_on": "OE33 cells", "test": "Crystal violet cell proliferation assay", "format": "cell-based", "details": "for IC50: Homo sapiens, OE33, 48 h, read-out: IC50, OE33 cell proliferation/viability"}, "[3]": {"tested_on": "OE33 xenograft tumors", "test": "OE33 tumor xenograft in athymic nude mice", "format": "in vivo, athymic nude mice (BALB/c-nu/nu)", "details": "12 days; for effect on growth of established OE33 xenograft tumors: 75 mg/kg/day orogastric"}, "[4]": {"tested_on": "OE33 cells", "test": "Phase-contrast cellular morphology of OE33 cells", "format": "cell-based", "details": "48 h"}, "[5]": {"tested_on": "microtubule network in OE33 cells", "test": "Anti-α-Tubulin immunofluorescence of microtubule network in OE33 cells", "format": "cell-based", "details": "48 h"}, "[6]": {"details": "oral administration, published literature ref 1, 10-12; cited from earlier work"}, "[7]": {"tested_on": "microtubule distribution in OE33-tumor xenografts", "test": "Anti-α-Tubulin immunofluorescence of OE33 tumor xenograft sections", "format": "in vivo, athymic nude mice (BALB/c-nu/nu)", "details": "treated OE33-tumor xenograft sections vs untreated"}, "[8]": {"test": "Dissolution in sterile water", "format": "physicochemical"}, "[9]": {"details": "Sprague-Dawley, rat, plasma, iv, 5.21 mg/kg"}},
  "data": [
    {"compound": "COc1cc2c(cc1O)CC[C@@H]1[C@@H]2CC[C@]2(C)[C@@H](O)CC[C@@H]12", "note": "[2-ME2, 2-Methoxyestradiol]", "values": [
      {"measurement": "AUC(0-t)", "setting": "[1]; [9]", "value": 321, "unit": "ng·h/mL"},
      {"measurement": "Cmax", "setting": "[1]; [9]", "value": 1220, "unit": "ng/mL"},
      {"measurement": "half-life", "setting": "[1]; [9]", "value": 59, "unit": "min"},
      {"measurement": "observable effects in the animals following dosing", "setting": "[1]", "value": "no observable effects"},
      {"measurement": "IC50", "setting": "[2]", "value": "~6", "unit": "µM"},
      {"measurement": "effect on growth of established OE33 xenograft tumors", "setting": "[3]", "value": "inconsistent"},
      {"measurement": "alteration of cellular morphology compared to 2-ME2-PD1", "setting": "[4]; 2.5 μM or 5 μM", "value": "much more drastic"},
      {"measurement": "microtubule disruption", "setting": "[5]; 5 μM", "value": "totally disrupted"},
      {"measurement": "serum bioavailability", "setting": "[6]", "value": "1 - 2%"}
    ]},
    {"compound": "COc1cc2c(cc1OCOP(=O)([O-])[O-])CC[C@@H]1[C@@H]2CC[C@]2(C)[C@@H](OC(C)=O)CC[C@@H]12.[Na+].[Na+]", "note": "[2-ME2-PD1, disodium (((8R,9S,13S,14S,17S)-17-acetoxy-2-methoxy-13-methyl-7,8,9,11,12,13,14,15,16,17-decahydro-6H-cyclopenta[a]phenanthren-3-yl)oxy)methyl phosphate]", "values": [
      {"measurement": "observable effects in the animals following dosing", "setting": "[1]", "value": "no observable effects"},
      {"measurement": "IC50", "setting": "[2]", "value": "~17", "unit": "µM"},
      {"measurement": "IC50 fold higher than 2-ME2", "setting": "[2]; OE33 viability, 48 h", "value": "~3", "unit": "fold"},
      {"measurement": "effect on growth of established OE33 xenograft tumors", "setting": "[3]", "value": "inhibited the growth"},
      {"measurement": "reduction in tumor volume relative to the control group", "setting": "[3]; oral 75 mg/kg/d", "value": "60 ± 5", "unit": "%"},
      {"measurement": "alteration of cellular morphology", "setting": "[4]; 2.5 μM", "value": "mild to no alterations"},
      {"measurement": "alteration of cellular morphology", "setting": "[4]; 5 μM", "value": "atrophy"},
      {"measurement": "microtubule disruption", "setting": "[5]; 2.5 μM", "value": "not very prominent"},
      {"measurement": "microtubule disruption", "setting": "[5]; 5 μM", "value": "significantly disrupted"},
      {"measurement": "microtubule distribution and cellular morphology in tumor xenografts", "setting": "[7]", "value": "striking alteration in microtubule distribution"},
      {"measurement": "solubility in sterile water", "setting": "[8]", "value": "readily dissolves in sterile water"}
    ]}
  ]
}
